# In ChEMBL document CHEMBL1123238, “Binding requirements of phenolic phenylethylamines in the benzonorbornene skeleton at the active site of phenylethanolamine N-methyltransferase” (J Med Chem, 1986):
# How the values were obtained:
# [1] = Vmax of compound was measured; type: ADME
# [2] = target: T1, Phenylethanolamine N-methyltransferase (Bos taurus, UniProt P10938); assay: Compound was tested in vitro inhibition of phenylethanolamine N-methyl-transferase (PNMT) activity using radiochemical assay
# T1 sequence (P10938 whole entry): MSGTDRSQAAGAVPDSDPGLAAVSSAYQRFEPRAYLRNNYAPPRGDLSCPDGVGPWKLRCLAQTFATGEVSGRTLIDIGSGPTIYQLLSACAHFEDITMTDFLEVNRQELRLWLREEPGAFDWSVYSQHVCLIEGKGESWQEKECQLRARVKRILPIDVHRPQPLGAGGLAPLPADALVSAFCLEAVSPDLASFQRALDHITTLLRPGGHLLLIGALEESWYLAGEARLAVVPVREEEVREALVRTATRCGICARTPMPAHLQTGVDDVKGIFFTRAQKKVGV
# [3] = substrate: N[C@@H]1CC2CCC1c1ccccc12; assay: (§1) Compound was tested in vitro for PNMT activity using radiochemical assay.
# Summary of the method: (§2)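 Bovine adrenal PNMT, partially purified through the isoelectric precipitation step. Compounds were tested as hydrobromide salts. Radiochemical assay used phosphate buffer at pH 8.0, unlabeled AdoMet (10 μM stock) plus [methyl-³H]AdoMet, and 30 min incubation at 37 °C. Reactions were quenched with borate at pH 10 and extracted into toluene/isoamyl alcohol (7:3), then scintillation-counted.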
# [4] = substrate: N[C@@H]1CC2CC1c1cc(O)c(O)cc12; assay: as §1; summary of the method: as §2
# [5] = substrate: N[C@@H]1CC2C[C@@H]1c1ccccc12; assay: as §1; summary of the method: as §2
Molecule,Vmax [1] [nM/mg/min],Ki [2] [µM],also measured
N[C@@H]1CC2CCC1c1ccccc12 (stereo not given in full),0.61,258,
N[C@@H]1CC2CC1c1c(O)cccc12 (stereo not given in full),,3000,
N[C@@H]1CC2CC1c1cccc(O)c12 (stereo not given in full),,10000,
N[C@@H]1CC2C[C@@H]1c1ccccc12,0.08,479,
N[C@@H]1CC2CC1c1cc(O)ccc12 (stereo not given in full),,1110,
N[C@@H]1C2CCC1c1c(O)cccc12 (stereo not given in full),,4000,
N[C@@H]1CC2CC1c1cc(O)c(O)cc12 (stereo not given in full),0.44,487,
N[C@@H]1C2CCC1c1cc(O)ccc12 (stereo not given in full),,108,
N[C@@H]1CC2CC1c1ccc(O)cc12 (stereo not given in full),,304,
"Phenylethanolamine N-methyltransferase (Bos taurus), P10938 (protein) MSGTDRSQAAGAVPDSDPGLAAVSSAYQRFEPRAYLRNNYAPPRGDLSCPDGVGPWKLRCLAQTFATGEVSGRTLIDIGSGPTIYQLLSACAHFEDITMTDFLEVNRQELRLWLREEPGAFDWSVYSQHVCLIEGKGESWQEKECQLRARVKRILPIDVHRPQPLGAGGLAPLPADALVSAFCLEAVSPDLASFQRALDHITTLLRPGGHLLLIGALEESWYLAGEARLAVVPVREEEVREALVRTATRCGICARTPMPAHLQTGVDDVKGIFFTRAQKKVGV",,,Km [3]: 81 µM; Km [4]: 686 µM; Km [5]: 192 µM
